This is a sample that favours compounds with a hit; in the whole collection about 3% have one here.
UBC13 polyUb: human UBC13 polyubiquitination inhibition | 0.47% of 330,000 active | inhibition, % at 20 µM | AID 485273 | UBC13 polyubiquitin chain formation, TR-FRET; in the data active = inhibition above about 45%, passing the limit was not always enough; inconclusive = no clear call, values can overlap the other calls
Target sequence (P61088 whole entry, looked up): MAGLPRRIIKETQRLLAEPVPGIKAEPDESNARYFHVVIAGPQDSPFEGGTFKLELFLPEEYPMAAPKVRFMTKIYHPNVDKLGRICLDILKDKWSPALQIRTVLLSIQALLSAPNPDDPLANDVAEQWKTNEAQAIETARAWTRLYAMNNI
SENP8 block-1: inhibitors of human SENP8 protease. Q96LD8. purified SENP8, Z-RLRGG-aminoluciferin cleavage, luminescence. inhibition, % at 10 µM. 1.2% of 330,000 active; in the data active = inhibition above about 50%
Apaf-1 inh: inhibitors of human Apaf-1 apoptosome; AID 489030; reconstituted apoptosome caspase-3 activity, DEVD-Rh110 fluorescence; inhibition, % at 20 µM; O14727; 0.71% of 330,000 active; active = inhibition of at least 40% at 20 µM
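Medium: Hepes buffer, pH 7.5 / System: biochemical Apaf-1 apoptosome reconstitution / Measured by: Rh110 fluorescence, excitation 480 nm, emission 540 nm / Times: compound with Apaf-1, dATP, procaspase-3 30 min, then 50 min reaction, room temperature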
SENP8 block-2: inhibitors of human SENP8 protease; Q96LD8; recombinant SENP8, Nedd8 substrate fluorescence; inhibition, % at 20 µM; 0.64% of 360,000 active; AID 602440; in the data active = inhibition mostly above about 40%, no sharp cut-off; inactive = mostly below about 27%
SENP7 inh: SENP7 protease inhibition; Q9BQF6; recombinant SENP7, Z-RLRGG-aminoluciferin luminescence, 40 min; AID 434973; 1.5% of 330,000 active; inhibition, % at 5 µM;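 active = inhibition above about 50% at the single test dose, limit read from the data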
SENP6 block: inhibitors of human SENP6 protease. inhibition, % at 10 µM. Q9GZR1. 1.8% of 330,000 active. Recombinant SENP6 catalytic domain, aminoluciferin luminescence;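 active = inhibition above about 50% at the single tested dose, limit read from the data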
Target sequence (Q9GZR1 628-1112 limits assumed): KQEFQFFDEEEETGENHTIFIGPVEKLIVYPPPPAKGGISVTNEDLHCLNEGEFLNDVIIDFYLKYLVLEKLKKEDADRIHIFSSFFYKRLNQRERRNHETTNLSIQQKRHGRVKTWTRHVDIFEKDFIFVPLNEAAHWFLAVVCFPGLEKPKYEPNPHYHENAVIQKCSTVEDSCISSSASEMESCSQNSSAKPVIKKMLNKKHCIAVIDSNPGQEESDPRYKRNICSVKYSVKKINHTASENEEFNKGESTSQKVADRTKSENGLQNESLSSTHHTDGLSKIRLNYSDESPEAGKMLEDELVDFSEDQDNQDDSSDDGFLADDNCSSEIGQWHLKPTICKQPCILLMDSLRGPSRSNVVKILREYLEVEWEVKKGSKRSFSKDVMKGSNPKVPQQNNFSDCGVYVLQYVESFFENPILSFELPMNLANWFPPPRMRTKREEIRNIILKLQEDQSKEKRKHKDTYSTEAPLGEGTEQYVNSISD
Casp3 UBC13 ctr: caspase-3 inhibition (UBC13 counter-screen); shares compounds with UBC13 polyUb; Recombinant caspase-3, Caspase-Glo 3/7 luminescence, 60 min; inhibition, % at 20 µM; 4% of 1,400 active; AID 488856;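 active = mean inhibition across replicates above about 26%, limit read from the data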
UBC13 conf: confirmation of human UBC13 polyubiquitin inhibitors; UBC13 polyubiquitination, TR-FRET, biochemical; 68% of 1,400 active; inhibition, % at 10 µM; shares compounds with UBC13 polyUb; in the data active = inhibition above about 45%; inconclusive = no clear call, values can overlap the other calls
Hits are given with their value.

How did Cc1cccc(C)c1N1C(=O)c2ccccc2NC(=O)C1C(=O)Nc1ccc2c(c1)OCCO2 (centres undefined) do in these assays?
SENP8 block-2: inactive

Results for COCCNC(=S)N/N=C(\C)c1ccc(O)cc1 ?
UBC13 polyUb: inactive; SENP8 block-1: inactive; Apaf-1 inh: inactive; SENP8 block-2: inactive; SENP7 inh: inactive; SENP6 block: inactive

How did COc1ccc(Cl)cc1/C=N/NC(=O)c1c(-c2ccccc2)noc1C do in these assays?
UBC13 polyUb: 56; SENP8 block-1: inactive; Apaf-1 inh: inactive; SENP8 block-2: inactive; SENP7 inh: inactive; SENP6 block: inactive; Casp3 UBC13 ctr: inactive; UBC13 conf: inactive

Results for CCCc1nnc(NC(=O)c2nc(S(=O)(=O)Cc3ccc(C)cc3)ncc2Cl)s1 ?
UBC13 polyUb: 59.1; SENP8 block-1: inactive; Apaf-1 inh: inactive; SENP8 block-2: inactive; SENP7 inh: inactive; SENP6 block: inactive; Casp3 UBC13 ctr: inactive; UBC13 conf: 53.8

What do the screens show for `Cc1ccc(NC(=O)CSc2ncnc3ccccc23)cc1S(=O)(=O)N1CCOCC1`?
UBC13 polyUb: 50.7; SENP8 block-1: inactive; Apaf-1 inh: inactive; SENP8 block-2: inactive; SENP7 inh: inactive; SENP6 block: inactive; Casp3 UBC13 ctr: inactive; UBC13 conf: inactive

How did COC(=O)C1(C(=O)OC)C[C@H](c2ccc(OC)cc2)N(Cc2ccccc2OC)[C@@H]1c1cccs1 do in these assays?
SENP8 block-2: inactive

What do the screens show for `O=C(Nc1ccc(F)c(Cl)c1)C1CCN(c2ncnc3c2nc2n3CCCCC2)CC1`?
UBC13 polyUb: 73.5; SENP8 block-1: inactive; Apaf-1 inh: inactive; SENP8 block-2: inactive; SENP7 inh: inactive; SENP6 block: inactive; Casp3 UBC13 ctr: inactive; UBC13 conf: 75.4

How did C[C@@H]1O[C@@H](Oc2c(-c3cc(O)c(O)c(O)c3)oc3cc(O)cc(O)c3c2=O)[C@H](O)[C@H](O)[C@H]1O do in these assays?
UBC13 polyUb: 49.9; SENP8 block-1: inactive; Apaf-1 inh: inactive; SENP8 block-2: inactive; SENP7 inh: inactive; SENP6 block: inactive; Casp3 UBC13 ctr: inactive; UBC13 conf: inactive

What do the screens show for `CN1CC2=Cc3ccccc3OC23Oc2ccccc2C=C3C1`?
UBC13 polyUb: 84.6; SENP8 block-1: inactive; Apaf-1 inh: inactive; SENP8 block-2: inactive; SENP7 inh: inactive; SENP6 block: inactive; Casp3 UBC13 ctr: inactive; UBC13 conf: 93.7

How did N#Cc1ccc(Nc2nc(-c3ccc(O)cc3O)cs2)cc1C(F)(F)F do in these assays?
UBC13 polyUb: 67.7; SENP8 block-1: inactive; Apaf-1 inh: inactive; SENP8 block-2: inactive; SENP7 inh: inactive; SENP6 block: inactive; Casp3 UBC13 ctr: inactive; UBC13 conf: 55.4

What do the screens show for `CC(C)NC(=O)C1(C)CCN1Cc1ccc(Cl)cc1` (centres undefined)?
SENP8 block-2: inactive

Results for COC(=O)c1sc(NC(=O)OCc2ccccc2)nc1CCNC(=O)OC(C)(C)C ?
SENP8 block-2: inactive

Results for N#Cc1ccc(/C=N/N=C(N)N)cc1 ?
UBC13 polyUb: inactive; SENP8 block-1: inactive; Apaf-1 inh: inactive; SENP8 block-2: inactive; SENP7 inh: inactive; SENP6 block: inactive

Results for Cc1ccc(Cn2cc(C(=O)c3ccc(F)cc3)c(=O)c3cc4c(cc32)OCCO4)cc1 ?
UBC13 polyUb: 45.1; SENP8 block-1: inactive; Apaf-1 inh: inactive; SENP8 block-2: inactive; SENP7 inh: inactive; SENP6 block: inactive; Casp3 UBC13 ctr: inactive; UBC13 conf: inconclusive

How did COC(=O)N/N=C/c1ccc(-c2ccc(C)c(Cl)c2)o1 do in these assays?
UBC13 polyUb: inactive; SENP8 block-1: inactive; Apaf-1 inh: inactive; SENP8 block-2: inactive; SENP7 inh: inactive; SENP6 block: inactive

How did CC(C)CN(C(=O)C1=COCCO1)c1c(N)n(Cc2ccccc2)c(=O)[nH]c1=O do in these assays?
SENP8 block-2: inactive

How did COc1ccc(OC)c(NC(=O)C2(C)CCN2C(=O)CCC2CCCC2)c1 (centres undefined) do in these assays?
SENP8 block-2: inactive

Results for O=C(CSc1nc2ccsc2c(=O)n1Cc1ccccc1)NCc1ccco1 ?
UBC13 polyUb: 50.3; SENP8 block-1: inactive; Apaf-1 inh: inactive; SENP8 block-2: inactive; SENP7 inh: inactive; SENP6 block: inactive; Casp3 UBC13 ctr: inactive; UBC13 conf: 67.6

What do the screens show for `O=C(Nc1ccon1)c1ccc(N2CCCCC2)c([N+](=O)[O-])c1`?
UBC13 polyUb: inactive; SENP8 block-1: inactive; Apaf-1 inh: inactive; SENP8 block-2: inactive; SENP7 inh: inactive; SENP6 block: inactive

Results for NC(N)=N/N=C/c1ccc(OCc2ccccc2)cc1 ?
UBC13 polyUb: 50.1; SENP8 block-1: inactive; Apaf-1 inh: inactive; SENP8 block-2: inactive; SENP7 inh: inactive; SENP6 block: inactive; Casp3 UBC13 ctr: inactive; UBC13 conf: 53.2

What do the screens show for `CC1=C(C(=O)N(C(C)C)C(C)C)CC(CC(=O)NCCN2CCOCC2)C(=O)N1Cc1ccc(C(C)(C)C)cc1` (centres undefined)?
SENP8 block-2: inactive

How did COc1cccc(/C=N\NC(=O)c2sc(N)nc2C)c1OC do in these assays?
UBC13 polyUb: 104.9; SENP8 block-1: inactive; Apaf-1 inh: inactive; SENP8 block-2: inactive; SENP7 inh: inactive; SENP6 block: inactive; Casp3 UBC13 ctr: inactive; UBC13 conf: 109.6

How did CC(=O)N1CCc2cc(NC(=O)C3(C)CCN3Cc3ccccc3OC(F)F)ccc21 (centres undefined) do in these assays?
SENP8 block-2: inactive

How did COc1cccc(/C=N/N2CCOCC2)c1O do in these assays?
UBC13 polyUb: inactive; SENP8 block-1: inactive; Apaf-1 inh: inactive; SENP8 block-2: inactive; SENP7 inh: inactive; SENP6 block: inactive

What do the screens show for `C/C(Cl)=C\Cn1c(O)c(N=NC(N)=S)c2ccccc21`?
UBC13 polyUb: 83.7; SENP8 block-1: inactive; Apaf-1 inh: inactive; SENP8 block-2: inactive; SENP7 inh: inactive; SENP6 block: inactive; Casp3 UBC13 ctr: inactive; UBC13 conf: 101.6

How did COc1ccc([C@H]2C[C@@H](O)C[C@@H](CCn3cc(-c4ccccc4)nn3)O2)cc1 do in these assays?
SENP8 block-2: inactive

Results for NC(N)=N/N=C/c1ccc(OCc2ccc(Cl)cc2)cc1 ?
UBC13 polyUb: 101.7; SENP8 block-1: inactive; Apaf-1 inh: inactive; SENP8 block-2: inactive; SENP7 inh: inactive; SENP6 block: inactive; Casp3 UBC13 ctr: inactive; UBC13 conf: 120.5

What do the screens show for `CCCCCc1cc(=O)oc2c(C(CCN3CCCCC3)c3ccc(OC)cc3)c(OC)cc(OC)c12` (centres undefined)?
UBC13 polyUb: 84; SENP8 block-1: inactive; Apaf-1 inh: inactive; SENP8 block-2: inactive; SENP7 inh: inactive; SENP6 block: inactive; Casp3 UBC13 ctr: inactive; UBC13 conf: 63

Screening results from PubChem.
